Source: ChEMBL document CHEMBL1221337, “The unsaturated acyclic nucleoside analogues bearing a sterically constrained (Z)-4'-benzamido-2'-butenyl moiety: Synthesis, X-ray crystal structure study, cytostatic and antiviral activity evaluations” (Bioorg Med Chem, 2010)
Active and inactive are the calls of the source. No cut-off for these calls is given here.

How the values were obtained:
[1] = system: Vesicular stomatitis virus; experiment: Antiviral activity against Vesicular stomatitis virus infected in HEL cells assessed as inhibition of virus-induced cytopathicity; format: functional, organism-based
Vaccinia virus = experiment: Antiviral activity against Vaccinia virus infected in HEL cells assessed as inhibition of virus-induced cytopathicity; format: functional, organism-based; details: Orthopoxvirus vaccinia
[2] = system: Vesicular stomatitis virus; experiment: Antiviral activity against Vesicular stomatitis virus infected in human HeLa cells assessed as inhibition of virus-induced cytopathicity; format: functional, organism-based
Procedure, shortened: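 Confluent HeLa cultures were infected with 100 CCID50 of virus. Unadsorbed virus was removed after 1 h, and compound was added at serial concentrations (200, 40, 8…). Viral cytopathic effect was read when untreated virus-infected control wells reached full cytopathicity.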

Human alphaherpesvirus 2 = experiment: Antiviral activity against HSV2 G infected in HEL cells assessed as inhibition of virus-induced cytopathicity; format: functional, organism-based; details: strain G
Procedure, shortened: (§1)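 Confluent cell monolayers in 96-well plates were inoculated with 100 CCID50 of virus. After 1 h adsorption, residual virus was removed. Cultures were then incubated with test compound at varying concentrations (200, 40, 8... µM). Viral cytopathicity was scored once it reached completion in untreated infected controls. Host cells: HEL for HSV-1 KOS and HSV-2 G; Vero for the Vero lines; HeLa for the HeLa lines.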

Human respirovirus 3 = experiment: Antiviral activity against Parainfluenza 3 infected in Vero cells assessed as inhibition of virus-induced cytopathicity; format: functional, organism-based; procedure, shortened: as §1
SK-BR-3 = experiment: Cytotoxicity against human SK-BR-3 cells after 72 hrs by MTT assay; format: functional, cell-based; details: SK-BR-3, 72 h
Procedure, shortened: (§2)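 Adherent cells were plated at 3000–6000 cells/well on day 0, according to doubling time. Compound was added as five 10-fold dilutions (1 × 10⁻⁸–1 × 10⁻⁴ M), with DMSO ≤0.1%, and incubated 72 h. Read-out was MTT absorbance converted to percentage growth versus untreated wells on the same plate. IC50 was obtained by linear regression between bracketing concentrations; the highest concentration was reported as ">" if not reached. Quadruplicates, three experiments.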

HeLa [3] = experiment: Cytotoxicity against human HeLa cells after 72 hrs by MTT assay; format: functional, cell-based; procedure, shortened: as §2
MCF7 = experiment: Cytotoxicity against human MCF7 cells after 72 hrs by MTT assay; format: functional, cell-based; details: MCF7, 72 h; procedure, shortened: as §2
HEp-2 = experiment: Cytotoxicity against human Hep2 cells after 72 hrs by MTT assay; format: functional, cell-based; details: HEp-2, 72 h; procedure, shortened: as §2
SW-620 = experiment: Cytotoxicity against human SW620 cells after 72 hrs by MTT assay; format: functional, cell-based; details: SW-620, 72 h; procedure, shortened: as §2
MIA PaCa-2 = experiment: Cytotoxicity against human MIAPaCa2 cells after 72 hrs by MTT assay; format: functional, cell-based; details: MIA PaCa-2, 72 h; procedure, shortened: as §2
[4] = Cytotoxicity against human WI38 cells after 72 hrs by MTT assay; format: cell-based; details: WI-38, 72 h; procedure, shortened: as §2
Human alphaherpesvirus 1 = experiment: Antiviral activity against HSV1 KOS infected in HEL cells assessed as inhibition of virus-induced cytopathicity; format: functional, organism-based; procedure, shortened: as §1
[5] = system: Mammalian orthoreovirus 1; experiment: Antiviral activity against Reovirus 1 infected in Vero cells assessed as inhibition of virus-induced cytopathicity; format: functional, organism-based; procedure, shortened: as §1
Sindbis virus = experiment: Antiviral activity against Sindbis virus infected in Vero cells assessed as inhibition of virus-induced cytopathicity; format: functional, organism-based; procedure, shortened: as §1
Coxsackievirus B4 [6] = experiment: Antiviral activity against Coxsackievirus B4 infected in Vero cells assessed as inhibition of virus-induced cytopathicity; format: functional, organism-based; procedure, shortened: as §1
Punta Toro virus = experiment: Antiviral activity against Punta Toro virus infected in Vero cells assessed as inhibition of virus-induced cytopathicity; format: functional, organism-based; procedure, shortened: as §1
Coxsackievirus B4 [7] = experiment: Antiviral activity against Coxsackievirus B4 infected in human HeLa cells assessed as inhibition of virus-induced cytopathicity; format: functional, organism-based; procedure, shortened: as §1
[8] = system: Respiratory syncytial virus; experiment: Antiviral activity against Respiratory syncytial virus infected in human HeLa cells assessed as inhibition of virus-induced cytopathicity; format: functional, organism-based; procedure, shortened: as §1
Influenza A virus = experiment: Antiviral activity against influenza A virus H1N1; H3N2 infected in MDCK cells assessed as inhibition of virus-induced cytopathicity; format: functional, organism-based
Procedure, shortened: (§3)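 MDCK cells, nearly confluent in microtiter plates, were infected with 100 CCID50 per well. After 1 h adsorption, the inoculum was washed off. Cells were incubated with graded compound concentrations (200, 40, 8…). Cytopathicity was recorded at completion in untreated infected controls.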

Influenza B virus = experiment: Antiviral activity against influenza B virus infected in MDCK cells assessed as inhibition of virus-induced cytopathicity; format: functional, organism-based; procedure, shortened: as §3
HEL = experiment: Cytotoxicity against HEL cells assessed as cell viability after 3 days by coulter counting; format: cell-based; details: human, 72 h
Procedure, shortened: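 HEL cells were seeded at 5 × 10³ cells/well and allowed to proliferate 24 h. Medium with test compound at different concentrations was then added, and cells were incubated 3 days at 37 °C. Cell number was counted by Coulter counter. CC50 (50% reduction in cell number versus untreated controls) was read from plots of cell number (% of control) against concentration.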

Vero = experiment: Cytotoxicity against african green monkey Vero cells assessed as cell viability after 3 days by coulter counting; format: cell-based; details: chlorocebus sabaeus, 72 h
HeLa [9] = experiment: Cytotoxicity against human HeLa cells assessed as cell viability after 3 days by coulter counting; format: cell-based; details: 72 h
MDCK = experiment: Cytotoxicity against MDCK cells assessed as cell viability after 3 days by coulter counting; format: cell-based, Canis lupus familiaris; details: dog, 72 h

Row | Structure (SMILES) | inhibition [1] | inhibition (Vaccinia virus) | inhibition [2] | inhibition (Human alphaherpesvirus 2) | inhibition (Human respirovirus 3) | IC50 (SK-BR-3) [µM] | IC50 (HeLa [3]) [µM] | IC50 (MCF7) [µM] | IC50 (HEp-2) [µM] | IC50 (SW-620) [µM] | IC50 (MIA PaCa-2) [µM] | IC50 [4] [µM] | inhibition (Human alphaherpesvirus 1) | inhibition [5] | inhibition (Sindbis virus) | inhibition (Coxsackievirus B4 [6]) | inhibition (Punta Toro virus) | inhibition (Coxsackievirus B4 [7]) | inhibition [8] | inhibition (Influenza A virus) | also measured
1 | O=C(NC/C=C\Cn1ccc(=O)[nH]c1=O)c1ccc(F)cc1 | inactive | inactive | inactive | inactive | inactive | > 100 | > 100 | 2.7 | > 100 | > 100 | > 100 | > 100 | inactive | inactive | inactive | inactive | inactive | inactive | inactive | inactive | inhibition (Influenza B virus): inactive; Activity (HEL): Non-toxic; Activity (Vero): Non-toxic; Activity (HeLa [9]): Non-toxic; Activity (MDCK): Non-toxic
2 | Nc1ncnc2c1ncn2C/C=C\CNC(=O)c1ccccc1 | inactive | inactive | inactive | inactive | inactive | > 100 | > 100 | > 100 | > 100 | > 100 | > 100 | > 100 | inactive | inactive | inactive | inactive | inactive | inactive | inactive | inactive | inhibition (Influenza B virus): inactive; Activity (HEL): Non-toxic; Activity (Vero): Non-toxic; Activity (HeLa [9]): Non-toxic; Activity (MDCK): Non-toxic
3 | Cc1cn(C/C=C\CNC(=O)c2ccccc2)c(=O)[nH]c1=O | inactive | inactive | inactive | inactive | inactive | > 100 | > 100 | > 100 | > 100 | > 100 | > 100 | 4.3 | inactive | inactive | inactive | inactive | inactive | inactive | inactive | inactive | inhibition (Influenza B virus): inactive; Activity (HEL): Non-toxic; Activity (Vero): Non-toxic; Activity (HeLa [9]): Non-toxic; Activity (MDCK): Non-toxic
4 | O=C(NC/C=C\Cn1ccc(=O)[nH]c1=O)c1ccccc1 | inactive | inactive | inactive | inactive | inactive | > 100 | 4.9 | > 100 | > 100 | > 100 | > 100 | 6.6 | inactive | inactive | inactive | inactive | inactive | inactive | inactive | inactive | inhibition (Influenza B virus): inactive; Activity (HEL): Non-toxic; Activity (Vero): Non-toxic; Activity (HeLa [9]): Non-toxic; Activity (MDCK): Non-toxic
5 | O=C(NC/C=C\Cn1cc(C(F)(F)F)c(=O)[nH]c1=O)c1ccccc1 | inactive | inactive | inactive | inactive | inactive | > 100 | > 100 | > 100 | > 100 | > 100 | > 100 | > 100 | inactive | inactive | inactive | inactive | inactive | inactive | inactive | inactive | inhibition (Influenza B virus): inactive; Activity (HEL): Non-toxic; Activity (Vero): Non-toxic; Activity (HeLa [9]): Non-toxic; Activity (MDCK): Non-toxic
